Rpn11 inh = blocks the human proteasome subunit Rpn11 | human 26S proteasome, Ub4-pepOG fluorescence polarization; 20S core pre-blocked with epoxomicin | inhibition, % at 20 µM | 360,000 tested, 0.59% active | AID 588493 | O00487;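 active = inhibition at 20 µM, scaled to each plate's controls, above about 33%, limit read from the data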
CSN inh = inhibitors of human CSN-mediated cullin deneddylation | 360,000 tested, 0.38% active | Q92905 | inhibition, % at 12.5 µM | AID 651999 | Purified CSN, SCF-Nedd8-OG deneddylation, fluorescence polarization;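 active = pattern-corrected inhibition above about 35%, with an unprinted fluorescence ratio check between 0.5 and 1.5, limit read from the data, passing the limit was not always enough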;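 note: 0% = enzyme with substrate and 100% = substrate without enzyme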
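Assay system: purified human Csn5 enzyme expressed in HEK293T cells; measure: % inhibition; also added: SCFSkp2-Nedd8OG substrate at 10 nM final; technique: fluorescence polarization; times: reaction 90 min, room temperature; medium: Tris buffer pH 7.5, NaCl, DTT, Tween-20, trehalose, ovalbumin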
TPT1 inh = C. albicans TPT1 enzyme inhibition. recombinant caTPT1, FP RNA substrate dephosphorylation. inhibition, % at 5 µM. 300,000 tested, 0.81% active;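 active = inhibition above the mean of all tested compounds plus 3 SD, set per screening campaign, cut at about 24% in these data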;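 note: plate controls were DMSO alone for no effect and ferristatin control at 100 nM for full effect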
XiGFP reactiv = X-chromosome reactivation activator; XiGFP mouse fibroblasts, % GFP-positive cells imaging, 3 d; cells co-treated with 5-aza-dC sensitizer; scaled so ellipticine positive control = 100%; activation, % at 7.58 µM; 360,000 tested, 0.055% active;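 active = mean normalized replicate activation at least 10% and every replicate at or above 10%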;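 note: 0% = median of on-plate neutral control wells and 100% = ellipticine 6 µM median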
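Assay system: SV40-immortalized XiGFP fibroblast cells, line 68-5-11; buffer or medium: DMEM plus 5-aza-dC sensitizer; compound: one concentration, pinned; timing: compounds 3 days, fix/stain 15 min at room temperature; benchmarks: positive control ellipticine, 6 µM final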
aDG glyco up = increases alpha dystroglycan glycosylation | Pro5-aDG cells, alpha-DG glycosylation AlphaScreen (IIH6); 0% Pro5, 100% B10-LARGE cell signal | activation, % at 10 µM | 360,000 tested, 0.22% active | AID 624168;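 active = activation of at least 8% versus controls, or a plate z-score of at least 8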;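 note: Pro5 are CHO cells carrying HIG-tagged alpha-DG that lacks glycosylation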
HNF4A DNA FP = change in binding of human HNF4 alpha to DNA | 360,000 tested, 0.3% active | P41235 | activity change, % at 10 µM | HNF4a-FITC DNA binding, fluorescence polarization, 1 h | AID 1224865; in the data active = activity change above about 30%, passing the limit was not always enough
Target sequence (P41235 whole entry, looked up): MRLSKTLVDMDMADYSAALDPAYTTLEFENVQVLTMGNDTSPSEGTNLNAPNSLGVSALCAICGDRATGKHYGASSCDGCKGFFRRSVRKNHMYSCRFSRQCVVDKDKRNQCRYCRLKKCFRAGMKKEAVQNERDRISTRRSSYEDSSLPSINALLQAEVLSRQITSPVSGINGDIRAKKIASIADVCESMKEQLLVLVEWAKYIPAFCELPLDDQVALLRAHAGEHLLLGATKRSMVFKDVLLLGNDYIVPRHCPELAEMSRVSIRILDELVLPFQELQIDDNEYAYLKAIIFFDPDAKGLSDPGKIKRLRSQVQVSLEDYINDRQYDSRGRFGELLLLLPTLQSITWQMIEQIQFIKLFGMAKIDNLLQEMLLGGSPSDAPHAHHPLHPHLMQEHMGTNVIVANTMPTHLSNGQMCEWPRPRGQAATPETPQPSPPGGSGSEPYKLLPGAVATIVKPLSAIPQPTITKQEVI
caTPT1 confirm = confirmation of Candida albicans TPT1 inhibitors; recombinant caTPT1, fluorescence polarization, RNase T1 coupled; 2,400 tested, 74% active; inhibition, % at 5 µM; shares compounds with TPT1 inh;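 active = inhibition above the primary screen limit, the mean inhibition of all tested compounds plus 3 SD, cut at about 25% in these data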
RNase T1 inh = counter-screen for TPT1 inhibitors: inhibitors of Aspergillus oryzae RNase T1; inhibition, % at 5 µM; RNase T1 cleavage, fluorescence polarization, 1536-well; shares compounds with TPT1 inh; 2,400 tested, 83% active;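 active = inhibition above the solvent-only control well mean plus 3 SD, limit set per screening run, cut at about 23% in these data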;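 note: plate controls were DMSO wells with enzyme for no effect and wells without RNase T1 for full effect; inhibitors block cleavage so intact labeled substrate keeps polarization high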
Target sequence (P00651 whole entry, looked up): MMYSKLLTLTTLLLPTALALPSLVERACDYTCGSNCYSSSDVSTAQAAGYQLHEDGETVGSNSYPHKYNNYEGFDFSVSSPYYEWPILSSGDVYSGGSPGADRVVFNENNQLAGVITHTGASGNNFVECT
* marks the source's active call; other numbers are inactive results; · = no result shown; + = active, no number. The list is not random: actives were taken first. Their share in the collection is about 1.3%.

SMILES	Rpn11 inh	CSN inh	TPT1 inh	XiGFP reactiv	aDG glyco up	HNF4A DNA FP	caTPT1 confirm	RNase T1 inh
N=c1c(S(=O)(=O)c2ccccc2)cc2c(=O)n3ccccc3nc2n1Cc1ccco1	13	26	26*	·	0	-2	9	17
CCCNC(=O)[C@@H]1N[C@@H]2c3ccc(-c4cccc(F)c4)c(=O)n3C[C@@H]2[C@H]1CO	·	·	·	0	·	·	·	·
CCC(=O)N1CC2(C1)[C@@H](c1ccccc1)[C@@H](CO)N2C(=O)c1cccnc1	·	·	·	0	·	·	·	·
COc1ccc(-n2c(C)cc(/C=C3/SC(=S)N(C)C3=O)c2C)cc1	·	16	28*	0	0	52*	63*	75*
Cc1ccc(C(=O)NN2C(=O)/C(=C/c3cccn3C)SC2=S)cc1	·	21	79*	0	0	88*	96*	112*
CC[C@@H](C)[C@H](NC(=O)Cc1c(C)c2c(cc(C)c3c(C)c(C)oc32)oc1=O)C(=O)O	-2	-1	·	0	0	-4	·	·
CCN1CCc2c(sc(NC(=O)c3ccc(S(=O)(=O)N(C)c4ccccc4)cc3)c2C(=O)NC)C1	-33	19	133*	·	43*	27	150*	145*
COC(=O)C[C@H]1C[C@@H]2c3cc(NC(=O)NC4CCCCC4)ccc3O[C@@H]2[C@H](CO)O1	·	·	·	0	·	·	·	·
Cc1ccc(-c2cc(-c3ccco3)c3c(N)c(C(=O)NN)oc3n2)cc1	18	-4	72*	0	0	11	35*	43*
COc1ccc(C2C(C#N)=C(N)N(c3sc4c(c3C#N)CCCC4)C3=C2C(=O)CC(C)(C)C3)cc1 (stereo unspecified)	14	30	28*	·	0	10	8	6
COc1ccc(C)c2sc(=NC(=O)c3cccc(N4C(=O)CCC4=O)c3)n(C)c12	-1	1	38*	0	0	1	-1	5
Cn1cccc1/C=C1\SC(=S)N(NC(=O)c2ccccc2Cl)C1=O	·	44*	87*	·	0	69*	88*	106*
CC(C)(C)S(=O)N1Cc2cc(C(=O)O)nc(-c3cccc(C#CCC4CCCC4)c3)c2[C@@H]1CCO (stereo partly specified)	·	·	·	0	·	·	·	·
COCC(=O)N1CCC2(CC1)CN(Cc1cccc(OC)c1)[C@H](CO)c1c2c2ccc(OC)cc2n1C	·	·	·	1	·	·	·	·
COCCCNc1nc2c(c(=O)[nH]c(=O)n2C)n1CC(O)COc1ccccc1C (stereo unspecified)	-6	-5	0	0	0	3	·	·
CCN(CC)c1ccc(/C=c2\sc3nnc(-c4ccccc4Cl)n3c2=O)cc1	·	-2	+	·	0	87	176*	163*
COc1ccc(N/C=C/C(=O)c2ccccc2)cc1	3	-3	-4	0	0	4	·	·
CC(C)NC(=O)Nc1ccc2c(c1)CC(=O)N(C)C[C@H](C)[C@@H](CN(C)C)O2	·	·	·	0	·	·	·	·
Cc1c(NC(=O)Cc2noc3ccccc23)cccc1[N+](=O)[O-]	2	-1	74*	0	0	2	11	11
Cc1ccc(S(=O)(=O)c2cc3c(=O)n4ccccc4nc3n(Cc3ccco3)c2=N)cc1C	·	·	25*	·	·	·	18	21
Clc1ccc(OCCn2ccnc2)cc1Cl	6	3	60*	0	0	0	6	8
N#C/C(=C/c1ccc(-c2cc(C(=O)O)cc(C(=O)O)c2)o1)c1nc2ccccc2s1	·	·	141*	·	·	·	141*	133*
Cc1ccc(C(=O)NN2C(=O)/C(=C/c3cn(C)c4ccccc34)SC2=S)cc1	-80	22	160*	1	0	75	80*	86*
COc1cccc(NC(=O)CN(C)CC(=O)NC(C)c2ccccc2)c1 (stereo unspecified)	-5	-6	2	0	0	-3	·	·
Cc1cc(=O)oc(C)c1C(=O)Nc1ccc2ncccc2c1	-42	-1	25*	·	0	-42	35*	45*
SMILES	Rpn11 inh	CSN inh	TPT1 inh	XiGFP reactiv	aDG glyco up	HNF4A DNA FP	caTPT1 confirm	RNase T1 inh
O=C(Nc1cccc(Cl)c1)N[C@H]1CC[C@@H](CCNC(=O)C2CCCCC2)O[C@@H]1CO	·	·	·	0	·	·	·	·
CCn1c2ccccc2c2cc(/C(C)=N/O)ccc21	5	4	0	·	0	1	·	·
CN(C)c1ccc(/C=C2\SC(=O)N(CCc3nnc(N)s3)C2=O)cc1	·	32	100*	0	0	97*	92*	102*
CN(C)Cc1cn(CC[C@H]2CC[C@H](NC(=O)Nc3ccc4c(c3)OCO4)[C@@H](CO)O2)nn1	·	·	·	0	·	·	·	·
COc1cc(/C=C2/C(=O)NN(c3ccc(F)cc3)C2=O)cc(Cl)c1O	32	14	40*	0	0	6	80*	99*
CC(=O)c1ccccc1NCC(=O)Nc1ccc(C)cc1	0	-1	+	0	0	-3	18	29*
CN(C)CC(=O)N[C@H]1CC[C@H](CCn2cc(C3CC3)nn2)O[C@@H]1CO	·	·	·	0	·	·	·	·
C[C@H]1CN([C@@H](C)CO)C(=O)c2cc(C#CCN(C)C)cnc2O[C@@H]1CN(C)Cc1cccc(F)c1	·	·	·	-1	·	·	·	·
N#Cc1c(-c2c(Cl)cccc2Cl)noc1/C=C/Nc1ccc(C(=O)O)cc1	17	-1	3	0	0	2	·	·
C[C@H](CO)N1C[C@H](C)[C@H](CN(C)C)Oc2cc(-c3ccccc3F)ccc2S1(=O)=O	·	·	·	0	·	·	·	·

Assay outcomes deposited in PubChem by several laboratories.
